We go through six compounds from ChEMBL document CHEMBL1137584, “Constrained 7-fluorocarboxychromone-4-aminopiperidine based Melanin-concentrating hormone receptor 1 antagonists: the effects of chirality on substituted indan-1-ylamines” (Bioorg Med Chem Lett, 2007).

The target in data set [1] is Voltage-gated inwardly rectifying potassium channel KCNH2 (Homo sapiens, UniProt Q12809). The experiment in a line: Displacement of 3H-dofetilide from hERG-expressing HEK membrane homogenates. (Loss of bound radioactivity is the signal in a displacement assay; it reports binding, not function.)
The target in data set [2] is Melanin-concentrating hormone receptor 1 (Homo sapiens, UniProt Q99705). The experiment in a line: Displacement of 125I-MCH from MCH-R1 expressed in IMR-32 cells. Format: cell-based.
The target in data set [3] is Melanin-concentrating hormone receptor (Homo sapiens, UniProt Q969V1+Q99705). The data set is described as follows: Inhibition of MCH-mediated calcium release in IMR-32 cells. Format: functional, cell-based.
The subject of data set [4] is Mus musculus. The experiment in a line: Plasma AUC in DIO mice after 10 mg/kg peroral dose. In kind it is ADME, organism-based. Details: dose 10 mg/kg, route oral. The note with it: in vivo, po. In short, it runs like this:
(§1)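 Single oral dose, 10 mg/kg in 1% Tween 80/water, to DIO mice; plasma and brain sampled over time. Cmax = average of the three mice with highest concentrations ± SEM. Mean concentration data fitted multi-exponentially; AUC0-t by linear trapezoidal rule, extrapolated to infinity with Ct/β added.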

The subject of data set [5] is Mus musculus. The experiment in a line: Plasma Cmax in DIO mice after 10 mg/kg peroral dose. In kind it is ADME, organism-based. Also noted: dose 10 mg/kg, route oral. The note with it: in vivo, po. Summed up: as §1
Data set [6] deals with Mus musculus. The experiment in a line: (§2) Half-life in plasma of DIO mice after 10 mg/kg peroral dose. The note with it: in vivo, po. Format: ADME, organism-based. Details: dose 10 mg/kg, route oral. In short, it runs like this:
as §1

The subject of data set [7] is Mus musculus. The experiment in a line: Brain AUC in DIO mice after 10 mg/kg peroral dose. Details: dose 10 mg/kg, route oral. In kind it is ADME, organism-based. The conditions noted are these: in vivo, po. Summed up:
as §1

Data set [8] in a line: Brain Cmax in DIO mice after 10 mg/kg peroral dose. In kind it is ADME, organism-based. Details: dose 10 mg/kg, route oral. The conditions noted are these: mouse, po. In short, it runs like this:
as §1

Data set [9] in a line: as §2. In kind it is ADME, organism-based. Details: dose 10 mg/kg, route oral. The conditions noted are these: mouse, plasma, po. Summed up: as §1

Chain of Voltage-gated inwardly rectifying potassium channel KCNH2 (Q12809 whole entry): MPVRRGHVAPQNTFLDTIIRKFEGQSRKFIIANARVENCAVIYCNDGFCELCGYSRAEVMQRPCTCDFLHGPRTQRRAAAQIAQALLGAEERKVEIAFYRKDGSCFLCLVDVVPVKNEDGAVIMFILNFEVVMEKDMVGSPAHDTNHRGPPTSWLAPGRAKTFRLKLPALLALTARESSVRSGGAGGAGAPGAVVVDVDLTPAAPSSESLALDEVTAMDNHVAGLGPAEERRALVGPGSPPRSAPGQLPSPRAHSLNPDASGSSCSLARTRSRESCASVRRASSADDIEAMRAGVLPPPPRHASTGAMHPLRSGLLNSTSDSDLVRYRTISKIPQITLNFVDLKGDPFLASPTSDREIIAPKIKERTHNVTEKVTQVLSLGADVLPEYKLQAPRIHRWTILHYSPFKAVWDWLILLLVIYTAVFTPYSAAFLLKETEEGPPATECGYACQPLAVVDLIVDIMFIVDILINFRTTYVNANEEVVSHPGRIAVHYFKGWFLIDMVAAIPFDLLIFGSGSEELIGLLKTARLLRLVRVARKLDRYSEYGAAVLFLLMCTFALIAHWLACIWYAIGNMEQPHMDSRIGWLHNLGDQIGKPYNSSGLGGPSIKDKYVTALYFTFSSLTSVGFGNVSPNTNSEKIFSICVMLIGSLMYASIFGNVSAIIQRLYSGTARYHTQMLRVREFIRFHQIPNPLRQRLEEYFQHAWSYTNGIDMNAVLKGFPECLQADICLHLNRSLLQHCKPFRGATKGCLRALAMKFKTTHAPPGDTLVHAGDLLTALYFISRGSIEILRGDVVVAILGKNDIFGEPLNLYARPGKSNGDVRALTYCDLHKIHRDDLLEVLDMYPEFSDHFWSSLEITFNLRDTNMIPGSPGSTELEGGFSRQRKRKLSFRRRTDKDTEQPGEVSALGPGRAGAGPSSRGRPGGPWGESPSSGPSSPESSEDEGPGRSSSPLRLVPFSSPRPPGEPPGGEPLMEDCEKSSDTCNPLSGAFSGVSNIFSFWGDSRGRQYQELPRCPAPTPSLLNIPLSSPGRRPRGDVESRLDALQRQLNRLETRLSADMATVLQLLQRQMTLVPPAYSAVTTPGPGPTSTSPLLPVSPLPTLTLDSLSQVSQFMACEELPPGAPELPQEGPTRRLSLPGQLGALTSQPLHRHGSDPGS
Chain of Melanin-concentrating hormone receptor 1 (Q99705 whole entry): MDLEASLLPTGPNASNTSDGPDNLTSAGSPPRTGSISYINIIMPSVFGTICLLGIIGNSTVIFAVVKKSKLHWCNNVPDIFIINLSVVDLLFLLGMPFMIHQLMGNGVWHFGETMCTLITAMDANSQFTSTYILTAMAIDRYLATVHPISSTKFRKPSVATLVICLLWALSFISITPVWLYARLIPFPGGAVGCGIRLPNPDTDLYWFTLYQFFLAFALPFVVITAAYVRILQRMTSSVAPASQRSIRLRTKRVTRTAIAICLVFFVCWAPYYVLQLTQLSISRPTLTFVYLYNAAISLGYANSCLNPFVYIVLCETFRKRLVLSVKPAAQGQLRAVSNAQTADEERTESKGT

In the case of `O=C(NC1CCN(C2CCc3cc4oc(=O)[nH]c4cc32)CC1)c1cc(=O)c2ccc(F)cc2o1` (centres undefined), the concentration for half-maximal inhibition (IC50) (usually the concentration needed to halve the response being measured) came to 25 µM in data set [1], 0.011 µM in data set [2] and 0.173 µM in data set [3].

On to `O=C1COc2cc3c(cc2N1)C(N1CCC(NC(=O)c2cc(=O)c4ccc(F)cc4o2)CC1)CC3` (centres undefined), for which the IC50 was 14.6 µM in data set [1], 0.021 µM in data set [2] and 0.095 µM in data set [3].

Consider `O=C(NC1CCN(C2CCc3c2ccc2c3OCO2)CC1)c1cc(=O)c2ccc(F)cc2o1` (centres undefined), for which the 50% inhibitory concentration (IC50) in [1] worked out at 5.86 µM; in [2], 0.076 µM; in [3], 2.75 µM.

In the case of `CC(=O)Nc1ccc2c(c1)C(N1CCC(NC(=O)c3cc(=O)c4ccc(F)cc4o3)CC1)CC2` (single isomer, unassigned; (+)), the figures for the 50% inhibitory concentration (IC50) in data set [2] and in data set [3] were 2.57 µM and greater than 10 µM, respectively. Besides, the AUC in the data set on Mus musculus [4] amounted to 3760 ng·h/mL; in the data set with Mus musculus [7] it was 0.043 µg·h/g. For the same compound, the values for the peak concentration (Cmax) (in the data set with Mus musculus [5]; in [8]) were 1410 ng/mL and 17 ng/g, respectively. In the data set on Mus musculus [6], this compound displayed a T1/2 of 1.3 h.

With `CC(=O)Nc1ccc2c(c1)C(N1CCC(NC(=O)c3cc(=O)c4ccc(F)cc4o3)CC1)CC2` (single isomer, unassigned; (-)), the IC50 in [2] turned out to be 0.004 µM; in [3], 0.026 µM. Further, the AUC in the data set on Mus musculus [4] turned out to be 41600 ng·h/mL; in the data set with Mus musculus [7], 0 µg·h/g. For the same compound, the Cmax (in general, the peak of the concentration-time curve) with Mus musculus [5] turned out to be 14600 ng/mL. The half-life (usually the time in which the quantity being followed falls by half) in data set [9] was 2.3 h.

For the compound `CC(=O)Nc1ccc2c(c1)C(N1CCC(NC(=O)c3cc(=O)c4ccc(F)cc4o3)CC1)CC2` (stereo in doubt; 16), the values for the IC50 in data set [2] and in data set [3] were 0.003 µM and 0.056 µM, respectively.
